Data on two compounds can be found in ChEMBL document CHEMBL1275246 (Bioorg Med Chem, 2010).

For series [1], the target named is 5-hydroxytryptamine receptor 5A (Homo sapiens) (UniProt P47898). Kind of series: Displacement of [3H]LSD from human cloned 5HT5A receptor. In general terms: Displacement assays read how much labelled ligand stays bound in the presence of the test substance.
For series [2], the target named is 5-hydroxytryptamine receptor 3A (Homo sapiens) (UniProt P46098). Kind of series: Displacement of [3H]LY278584 from human cloned 5HT3 receptor.
The target of series [3] is 5-hydroxytryptamine receptor 4 (Homo sapiens) (UniProt Q13639). Kind of series: Binding affinity to human cloned 5HT4 receptor.
For series [4], the target named is 5-hydroxytryptamine receptor 2C (Rattus norvegicus) (UniProt P08909). Kind of series: Displacement of [3H]Mesulergine from rat cloned 5HT2C receptor.
In series [5] the target is 5-hydroxytryptamine receptor 2B (Homo sapiens) (UniProt P41595). As to the kind of experiment: Displacement of [3H]LSD from human cloned 5HT2B receptor.
The target in series [6] is 5-hydroxytryptamine receptor 1D (Homo sapiens) (UniProt P28221). As to the kind of experiment: Displacement of [3H][…] from human cloned 5HT1D receptor.
In series [7] the target is 5-hydroxytryptamine receptor 1E (Homo sapiens) (UniProt P28566). Kind of series: Displacement of [3H]5-HT from human cloned 5HT1E receptor.
The target of series [8] is 5-hydroxytryptamine receptor 1B (Homo sapiens) (UniProt P28222). Kind of series: Displacement of [3H][…] from human cloned 5HT1B receptor.
For series [9], the target named is 5-hydroxytryptamine receptor 1A (Homo sapiens) (UniProt P08908). As to the kind of experiment: Displacement of [3H]8-OH-DPAT from human cloned 5HT1A receptor.
Series [10] addresses Alpha-2C adrenergic receptor (Homo sapiens) (UniProt P18825). As to the kind of experiment: Displacement of [3H]clonidine from human cloned adrenergic alpha2c receptor.
Series [11] has as its target Kappa-type opioid receptor (Rattus norvegicus) (UniProt P34975). Kind of series: Displacement of [3H]U69593 from rat cloned kappa opioid receptor.
Series [12] deals with D(1A) dopamine receptor (Homo sapiens) (UniProt P21728). As to the kind of experiment: Displacement of [3H][…] from human cloned dopamine D1 receptor.
Series [13] deals with D(2) dopamine receptor (Homo sapiens) (UniProt P14416). Kind of series: Displacement of [3H]N-methylspiperone from human cloned dopamine D2 receptor.
Series [14] addresses D(3) dopamine receptor (Rattus norvegicus) (UniProt P19020). Kind of series: Displacement of [3H]N-methylspiperone from rat cloned dopamine D3 receptor.
The target of series [15] is D(4) dopamine receptor (Homo sapiens) (UniProt P21917). As to the kind of experiment: Displacement of [3H]N-methylspiperone from human cloned dopamine D4 receptor.
For series [16], the target named is Histamine H2 receptor (Homo sapiens) (UniProt P25021). As to the kind of experiment: Displacement of [3H]Tiotidine from human cloned histamine H2 receptor.
Series [17] concerns the target Histamine H4 receptor (Homo sapiens) (UniProt Q9H3N8). Kind of series: Displacement of [3H]histamine from human cloned histamine H4 receptor.
Series [18] concerns the target Prostaglandin E2 receptor EP3 subtype (Homo sapiens) (UniProt P43115). As to the kind of experiment: Displacement of [3H]PGE2 from human cloned EP3 receptor.
Series [19] concerns the target Prostaglandin E2 receptor EP4 subtype (Homo sapiens) (UniProt P35408). As to the kind of experiment: Displacement of [3H]PGE2 from human cloned EP4 receptor.
Series [20] has as its target Sodium-dependent noradrenaline transporter (Homo sapiens) (UniProt P23975). Kind of series: Displacement of [3H]nisoxetine from human cloned NET.
Series [21] has as its target Alpha-1A adrenergic receptor (Homo sapiens) (UniProt P35348). As to the kind of experiment: Displacement of [3H]prazosin from human cloned adrenergic alpha1A receptor.
In series [22] the target is Alpha-1B adrenergic receptor (Homo sapiens) (UniProt P35368). Kind of series: Displacement of [3H]prazosin from human cloned adrenergic Alpha-1B receptor.
Series [23] concerns the target Alpha-2A adrenergic receptor (Homo sapiens) (UniProt P08913). As to the kind of experiment: Displacement of [3H]clonidine from human cloned adrenergic alpha-2a receptor.
Series [24] has as its target Delta-type opioid receptor (Homo sapiens) (UniProt P41143). As to the kind of experiment: Displacement of [3H]DADLE from human cloned delta opioid receptor.
For series [25], the target named is Muscarinic acetylcholine receptor M2 (Homo sapiens) (UniProt P08172). Kind of series: Displacement of [3H]QNB from human cloned muscarinic M2 receptor.
Series [26] addresses Muscarinic acetylcholine receptor M4 (Homo sapiens) (UniProt P08173). Kind of series: Displacement of [3H]QNB from human cloned muscarinic M4 receptor.
The nature of series [27]: Biodistribution in iv dosed baboon heart by dynamic PET imaging analysis. The series is classed as ADME, organism-based. Particulars: papio anubis, in vivo; call rule not given here. In outline: (§1)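 Female Papio anubis baboons; ketamine 10 mg/kg i.m. induction, then O2/N2O/isoflurane (1–4%). Radiotracer given through a radial arm vein catheter. Dynamic 3D PET over 90 min (55 frames), brain or torso in field of view. Regions of interest drawn on summed images give time-activity curves as decay-corrected %injected dose/cc.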

Series [28] is described as follows: Biodistribution in iv dosed baboon heart by dynamic PET imaging analysis in presence of metergoline. Type of series: ADME, organism-based. Particulars: papio anubis, in vivo. In short, it runs like this:
(§2)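 Baboons anesthetized (ketamine i.m., then isoflurane/N2O/O2). […] Dynamic 3D PET for 90 min, brain or torso in view. Region time-activity curves as decay-corrected %ID/cc.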

The nature of series [29]: Drug uptake in iv dosed baboon occipital cortex in presence of metergoline. The series is classed as ADME, organism-based. Particulars: papio anubis, in vivo. In outline:
as §2

The nature of series [30]: Drug uptake in iv dosed baboon occipital cortex in presence of altanserin. Type of series: ADME, organism-based. Particulars: papio anubis, in vivo. In short, it runs like this:
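Baboon pretreated with altanserin 0.5 mg/kg, dissolved in 2% HCl in EtOH, diluted with saline to 30 mL, filter-sterilized (final pH ~5.5). Given 15 min before i.v. radiotracer. Anesthetized animal (ketamine, then isoflurane). 90-min dynamic 3D brain PET; region curves as decay-corrected %ID/cc.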

Series [31] can be described thus: Drug uptake in iv dosed baboon occipital cortex in presence of citalopram. Particulars: papio anubis, in vivo. The series is classed as ADME, organism-based. In outline:
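Citalopram-HBr 5.0 mg/kg (as free base) in 10 mL saline, filter-sterilized, i.v. bolus 20 min before radiotracer in anesthetized baboons. 90-min dynamic 3D brain PET. Region time-activity curves as decay-corrected %ID/cc.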

Series [32] can be described thus: Fraction unbound in baboon plasma after 10 mins. The series is classed as ADME, cell-free. The settings on record: papio anubis. In outline:
(§3)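 Radiotracer in saline added to pooled baboon plasma (from ≥4 animals). Mixed by inversion, incubated 10 min at room temperature. Total activity sampled. Plasma then centrifuged 10 min through a Centrifree ultrafiltration unit and filtrate counted. %unbound = filtrate activity ×100/total activity.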

For another series, the system named is Brain. As to the kind of experiment: Biodistribution in iv dosed baboon brain after 2 to 10 mins by PET imaging analysis. The series is classed as ADME, organism-based. Particulars: papio anubis, in vivo. In outline: as §1
Series [33] can be described thus: Drug uptake in iv dosed baboon frontal cortex in presence of metergoline. The series is classed as ADME, organism-based. Particulars: papio anubis, in vivo. In short, it runs like this: as §2
A short description of series [34]: Plasma protein binding in baboon after 10 mins. Type of series: ADME, cell-free. Particulars: papio anubis, read-out: PPB. In outline:
as §3

Series [35] can be described thus: Lipophilicity, log D of compound in phosphate buffer solution at pH 7.4. Type of series: physicochemical. In outline: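 Formulated radiotracer partitioned between octanol and phosphate buffer pH 7.4: vortexed 2 min, centrifuged 2 min. Octanol layer serially re-extracted with fresh buffer to give six sample sets, each phase well-counted. logD = log(decay-corrected octanol activity ×10/decay-corrected buffer activity) for each set.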

Series [36] is described as follows: Biodistribution in iv dosed baboon gall bladder by dynamic PET imaging analysis. The series is classed as ADME, organism-based. The settings on record: papio anubis, in vivo. In outline: as §1

D(3) dopamine receptor (Rattus norvegicus), sequence (P19020 whole entry): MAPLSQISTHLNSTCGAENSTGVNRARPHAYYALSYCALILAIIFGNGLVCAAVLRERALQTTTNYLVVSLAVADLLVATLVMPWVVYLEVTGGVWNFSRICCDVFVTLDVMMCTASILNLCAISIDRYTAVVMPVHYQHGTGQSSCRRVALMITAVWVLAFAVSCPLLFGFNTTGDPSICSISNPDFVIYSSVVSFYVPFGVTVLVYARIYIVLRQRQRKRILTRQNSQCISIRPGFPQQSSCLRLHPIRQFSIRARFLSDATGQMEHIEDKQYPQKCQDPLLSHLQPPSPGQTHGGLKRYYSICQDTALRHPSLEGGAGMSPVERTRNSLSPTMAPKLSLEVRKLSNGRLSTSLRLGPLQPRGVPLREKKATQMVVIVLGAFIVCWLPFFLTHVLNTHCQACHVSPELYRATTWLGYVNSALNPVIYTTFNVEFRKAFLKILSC
5-hydroxytryptamine receptor 1D (Homo sapiens), sequence (P28221 whole entry): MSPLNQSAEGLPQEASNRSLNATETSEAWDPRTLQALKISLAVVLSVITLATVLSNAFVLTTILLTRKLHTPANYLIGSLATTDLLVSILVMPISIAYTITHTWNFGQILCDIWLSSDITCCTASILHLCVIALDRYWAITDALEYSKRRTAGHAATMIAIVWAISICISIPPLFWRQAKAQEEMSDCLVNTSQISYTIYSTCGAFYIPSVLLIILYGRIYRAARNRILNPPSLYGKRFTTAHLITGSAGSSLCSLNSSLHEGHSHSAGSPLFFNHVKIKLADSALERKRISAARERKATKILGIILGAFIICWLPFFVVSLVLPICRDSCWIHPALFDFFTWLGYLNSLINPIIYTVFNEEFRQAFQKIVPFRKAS
5-hydroxytryptamine receptor 2C (Rattus norvegicus), sequence (P08909 whole entry): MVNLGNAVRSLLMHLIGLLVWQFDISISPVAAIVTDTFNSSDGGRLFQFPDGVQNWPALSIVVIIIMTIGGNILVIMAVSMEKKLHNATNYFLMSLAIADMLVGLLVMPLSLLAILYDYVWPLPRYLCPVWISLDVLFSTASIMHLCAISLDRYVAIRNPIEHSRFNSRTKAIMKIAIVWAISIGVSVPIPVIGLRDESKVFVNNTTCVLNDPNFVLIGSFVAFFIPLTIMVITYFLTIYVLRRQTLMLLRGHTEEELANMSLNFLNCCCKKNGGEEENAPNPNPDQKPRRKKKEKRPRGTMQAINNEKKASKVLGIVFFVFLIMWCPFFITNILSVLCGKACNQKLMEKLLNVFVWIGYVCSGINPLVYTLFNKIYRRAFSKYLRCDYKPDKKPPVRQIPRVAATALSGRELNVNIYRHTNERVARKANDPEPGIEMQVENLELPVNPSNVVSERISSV
D(2) dopamine receptor (Homo sapiens), sequence (P14416 whole entry): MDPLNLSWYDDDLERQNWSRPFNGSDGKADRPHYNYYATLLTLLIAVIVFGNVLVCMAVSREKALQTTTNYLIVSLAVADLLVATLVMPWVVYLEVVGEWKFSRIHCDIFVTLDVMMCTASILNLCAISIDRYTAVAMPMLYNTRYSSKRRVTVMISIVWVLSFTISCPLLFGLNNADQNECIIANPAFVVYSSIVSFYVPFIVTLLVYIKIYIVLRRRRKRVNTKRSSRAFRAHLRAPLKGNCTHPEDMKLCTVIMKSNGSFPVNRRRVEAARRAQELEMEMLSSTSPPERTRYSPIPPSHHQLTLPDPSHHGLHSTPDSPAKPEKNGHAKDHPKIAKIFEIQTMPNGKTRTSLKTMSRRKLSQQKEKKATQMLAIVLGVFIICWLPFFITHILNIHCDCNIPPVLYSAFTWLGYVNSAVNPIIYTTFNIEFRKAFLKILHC
D(1A) dopamine receptor (Homo sapiens), sequence (P21728 whole entry): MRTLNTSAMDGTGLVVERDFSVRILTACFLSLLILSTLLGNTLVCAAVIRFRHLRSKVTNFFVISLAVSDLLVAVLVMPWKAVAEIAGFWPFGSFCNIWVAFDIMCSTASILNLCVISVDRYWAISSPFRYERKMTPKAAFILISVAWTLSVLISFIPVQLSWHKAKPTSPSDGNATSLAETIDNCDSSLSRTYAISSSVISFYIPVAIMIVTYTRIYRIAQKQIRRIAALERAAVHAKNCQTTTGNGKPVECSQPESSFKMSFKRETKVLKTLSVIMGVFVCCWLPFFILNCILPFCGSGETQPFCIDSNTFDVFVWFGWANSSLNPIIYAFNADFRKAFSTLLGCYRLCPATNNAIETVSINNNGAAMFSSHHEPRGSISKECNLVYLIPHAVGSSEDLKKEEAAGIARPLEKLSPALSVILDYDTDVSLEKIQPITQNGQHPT
Sodium-dependent noradrenaline transporter (Homo sapiens), sequence (P23975 whole entry): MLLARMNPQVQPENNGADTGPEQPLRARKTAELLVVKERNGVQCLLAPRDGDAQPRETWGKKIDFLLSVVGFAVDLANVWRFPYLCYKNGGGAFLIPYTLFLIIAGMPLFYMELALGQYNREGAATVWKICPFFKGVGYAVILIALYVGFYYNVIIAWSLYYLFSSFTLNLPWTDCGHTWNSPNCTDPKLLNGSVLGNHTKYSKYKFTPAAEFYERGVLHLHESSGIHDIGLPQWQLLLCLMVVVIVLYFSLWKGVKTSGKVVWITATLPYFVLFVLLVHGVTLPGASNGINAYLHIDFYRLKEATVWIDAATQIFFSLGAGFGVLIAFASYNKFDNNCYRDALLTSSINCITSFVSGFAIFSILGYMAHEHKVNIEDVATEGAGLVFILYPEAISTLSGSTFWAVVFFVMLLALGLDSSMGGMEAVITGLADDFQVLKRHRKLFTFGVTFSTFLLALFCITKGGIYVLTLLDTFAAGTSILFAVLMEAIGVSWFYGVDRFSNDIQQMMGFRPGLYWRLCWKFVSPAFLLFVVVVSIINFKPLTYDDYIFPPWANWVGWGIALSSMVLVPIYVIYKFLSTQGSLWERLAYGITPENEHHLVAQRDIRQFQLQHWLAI
Alpha-1B adrenergic receptor (Homo sapiens), sequence (P35368 whole entry): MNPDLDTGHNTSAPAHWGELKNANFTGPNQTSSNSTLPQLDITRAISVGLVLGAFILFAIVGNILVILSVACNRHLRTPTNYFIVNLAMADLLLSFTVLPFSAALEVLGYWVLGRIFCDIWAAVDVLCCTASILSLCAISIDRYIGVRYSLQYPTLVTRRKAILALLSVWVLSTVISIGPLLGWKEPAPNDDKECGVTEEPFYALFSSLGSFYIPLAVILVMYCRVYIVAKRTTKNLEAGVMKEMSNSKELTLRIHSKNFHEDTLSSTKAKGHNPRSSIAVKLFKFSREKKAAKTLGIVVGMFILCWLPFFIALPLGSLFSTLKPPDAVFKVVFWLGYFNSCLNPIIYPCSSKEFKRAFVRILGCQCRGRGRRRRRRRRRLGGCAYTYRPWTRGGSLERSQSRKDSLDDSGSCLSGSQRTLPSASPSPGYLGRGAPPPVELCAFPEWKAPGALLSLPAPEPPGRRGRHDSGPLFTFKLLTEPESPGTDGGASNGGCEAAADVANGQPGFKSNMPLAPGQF
5-hydroxytryptamine receptor 1E (Homo sapiens), sequence (P28566 whole entry): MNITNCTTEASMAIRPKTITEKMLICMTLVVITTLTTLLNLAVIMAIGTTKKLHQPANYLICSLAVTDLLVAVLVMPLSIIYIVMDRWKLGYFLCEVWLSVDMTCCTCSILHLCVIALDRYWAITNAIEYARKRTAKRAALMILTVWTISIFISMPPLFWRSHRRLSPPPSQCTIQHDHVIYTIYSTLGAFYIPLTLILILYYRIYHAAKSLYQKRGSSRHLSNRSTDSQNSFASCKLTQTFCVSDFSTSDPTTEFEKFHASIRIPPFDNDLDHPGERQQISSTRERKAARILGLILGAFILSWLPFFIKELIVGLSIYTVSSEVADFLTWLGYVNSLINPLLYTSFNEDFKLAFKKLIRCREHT
D(4) dopamine receptor (Homo sapiens), sequence (P21917 whole entry): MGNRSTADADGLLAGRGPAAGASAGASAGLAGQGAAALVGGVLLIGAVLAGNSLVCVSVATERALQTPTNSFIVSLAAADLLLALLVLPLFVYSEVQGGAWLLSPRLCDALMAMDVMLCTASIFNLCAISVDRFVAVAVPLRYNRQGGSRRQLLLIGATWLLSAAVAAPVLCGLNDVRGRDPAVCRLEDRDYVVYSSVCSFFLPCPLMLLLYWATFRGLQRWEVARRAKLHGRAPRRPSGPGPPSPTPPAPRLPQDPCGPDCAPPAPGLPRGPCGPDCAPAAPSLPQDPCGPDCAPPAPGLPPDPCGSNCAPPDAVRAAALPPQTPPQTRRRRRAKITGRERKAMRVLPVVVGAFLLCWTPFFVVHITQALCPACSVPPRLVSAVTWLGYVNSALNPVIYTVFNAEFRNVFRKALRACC
5-hydroxytryptamine receptor 5A (Homo sapiens), sequence (P47898 whole entry): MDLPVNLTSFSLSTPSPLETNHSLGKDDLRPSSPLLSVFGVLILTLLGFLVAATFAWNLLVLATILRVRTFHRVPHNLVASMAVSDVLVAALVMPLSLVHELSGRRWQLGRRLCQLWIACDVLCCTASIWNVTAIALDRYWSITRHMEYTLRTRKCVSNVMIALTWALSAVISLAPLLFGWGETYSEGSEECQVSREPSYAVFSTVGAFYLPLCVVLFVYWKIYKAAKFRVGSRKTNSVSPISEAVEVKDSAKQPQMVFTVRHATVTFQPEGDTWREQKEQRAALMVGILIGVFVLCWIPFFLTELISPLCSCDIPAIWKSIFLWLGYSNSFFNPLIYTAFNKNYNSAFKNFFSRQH
Histamine H4 receptor (Homo sapiens), sequence (Q9H3N8 whole entry): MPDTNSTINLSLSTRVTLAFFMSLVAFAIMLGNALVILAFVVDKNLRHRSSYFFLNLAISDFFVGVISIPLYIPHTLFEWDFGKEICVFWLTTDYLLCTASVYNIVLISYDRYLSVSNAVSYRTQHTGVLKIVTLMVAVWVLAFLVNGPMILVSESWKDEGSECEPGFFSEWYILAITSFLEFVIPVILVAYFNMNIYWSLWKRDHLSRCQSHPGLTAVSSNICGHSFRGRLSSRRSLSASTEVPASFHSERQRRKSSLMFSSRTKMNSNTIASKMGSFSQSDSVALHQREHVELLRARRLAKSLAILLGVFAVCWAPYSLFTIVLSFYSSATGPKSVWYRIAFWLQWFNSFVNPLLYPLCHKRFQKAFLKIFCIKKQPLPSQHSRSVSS

As for `CN1C[C@H](CNC(=O)OCc2ccccc2)C[C@@H]2c3cccc4c3c(cn4C)C[C@H]21` [METERGOLINE], the Activity in series [1] is 562 nM; in series [2], above 10 µM; in [3] it was 1270 nM; in series [4] it was 9.5 nM; in [5], 2.6 nM; in [6] it was 0.9 nM. In addition, the Activity in [7] was found to be 1660 nM; in series [8], 28 nM; in [9], 10 nM; in series [10], 30 nM; in series [11] it was 63.2 nM; in series [12] it was 9 nM. Besides, the Activity in [13] was 74 nM; in series [14] it was 14 nM; in series [15], 4.9 nM; in [16] it was 104 nM; in series [17] it was 12.7 nM; in series [18], 21.7 nM. The Activity in series [19] was found to be 15.2 nM; in series [20], 1130 nM; in [21], 30 nM; in [22], 123 nM; in series [23] it was 31 nM; in [24] it was 18.9 nM. Further, the figures for the Activity in series [25] and in series [26] were 17.7 nM and 36.9 nM, respectively. Moreover, the Drug uptake entry in series [27] and in [28] was “Active” each time.
Take `CN1C[C@H](CN[11C](=O)OCc2ccccc2)C[C@@H]2c3cccc4c3c(cn4C)C[C@H]21` [[11C]-METERGOLINE]: the Drug uptake result in series [29] was “Not Active”; in [30], “Not Active”; in series [31], “Active”; with Brain, 0.01 %ID; in series [33], “Not Active”; in series [36], 0.3 %ID. Besides, the Fu in [32] came out at 0.55%. Besides, the fraction unbound at 10 min in series [34] was below 0.01. The log distribution coefficient (logD) in [35] was determined as 3.3.

One may read the logD as lipophilicity at a set pH, counting ionised and neutral species. Read a high logD as a more lipophilic compound.
